Measured values from ChEMBL document CHEMBL1828575, “Design, synthesis and antiproliferative activities of biarylolefins based on polyhydroxylated and carbohydrate scaffolds” (Eur J Med Chem, 2011).

How the values were obtained:
Assay type in all cases: functional
OVCAR-8 = test: Antitumor activity against human OVCAR8 cells after 48 hrs by SRB assay; conditions: OVCAR-8, 48 h
Outline: (§1)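 NCI60 panel in RPMI 1640 with 5% FBS and 2 mM L-glutamine. Cells were plated at 5000–40,000/well by doubling time, held 24 h, then time-zero plates were TCA-fixed. Five concentrations (10-fold or half-log dilutions of DMSO stocks) were applied for 48 h at 37 °C, 5% CO2. Cells were fixed with cold TCA (10% final adherent, 16% suspension) and stained with 0.4% SRB. Bound dye was dissolved in 10 mM Tris and read at 515 nm. GI50, TGI and LC50 were calculated per line.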

HCT-116 = test: Antitumor activity against human HCT116 cells after 48 hrs by SRB assay; conditions: HCT-116, 48 h; outline: as §1
M14 = test: Cytotoxicity against human M14 cells assessed as cellular growth at 10 uM after 48 hrs by SRB assay
Outline: (§2)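 NCI60 single-dose screen of cells in RPMI 1640 with 5% FBS and 2 mM L-glutamine, preincubated 24 h at 37 °C, 5% CO₂. Cells were then exposed 48 h to compound added from DMSO stock. TCA-fixed, stained with 0.4% SRB in 1% acetic acid, dye solubilised in 10 mM Tris base and read at 515 nm. Growth is given as percent of untreated control.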

ACHN = test: Antitumor activity against human ACHN cells after 48 hrs by SRB assay; outline: as §1
COLO 205 = test: Cytotoxicity against human COLO205 cells assessed as cellular growth at 10 uM after 48 hrs by SRB assay; outline: as §2
NCI-H522 = test: Cytotoxicity against human NCI-H522 cells assessed as cellular growth at 10 uM after 48 hrs by SRB assay
Outline: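 NCI-60 panel lines grown in RPMI 1640 with 5% FBS and 2 mM L-glutamine. Plated at 5000–40,000 cells/well and preincubated 24 h at 37 °C, 5% CO₂, with time-zero plates fixed in TCA. Compounds, dissolved in DMSO and diluted in medium, were applied for 48 h. Cells were TCA-fixed (10% final for adherent, 16% for suspension) and stained with 0.4% SRB in 1% acetic acid. Dye was solubilised in 10 mM Tris base and read at 515 nm; growth was expressed as a percentage of untreated control.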

K562 [1] = test: Cytotoxicity against human K562 cells assessed as cellular growth at 10 uM after 48 hrs by SRB assay; outline: as §2
LOX IMVI = test: Antitumor activity against human LOXIMVI cells after 48 hrs by SRB assay; outline: as §1
MDA-MB-468 = test: Antitumor activity against human MDA-MB-468 cells after 48 hrs by SRB assay; conditions: MDA-MB-468, 48 h; outline: as §1
DU-145 = test: Antitumor activity against human DU145 cells after 48 hrs by SRB assay; conditions: DU-145, 48 h; outline: as §1
EKVX = test: Cytotoxicity against human EKVX cells assessed as cellular growth at 10 uM after 48 hrs by SRB assay; outline: as §2
HT-29 = test: Cytotoxicity against human HT-29 cells assessed as cellular growth at 10 uM after 48 hrs by SRB assay; outline: as §2
RPMI-8226 = test: Antitumor activity against human RPMI8226 cells after 48 hrs by SRB assay; conditions: RPMI-8226, 48 h; outline: as §1
PC-3 = test: Antitumor activity against human PC3 cells after 48 hrs by SRB assay; conditions: PC-3, 48 h; outline: as §1
A549 = test: Antitumor activity against human A549 cells after 48 hrs by SRB assay; conditions: A549, 48 h; outline: as §1
BT-549 = test: Cytotoxicity against human BT549 cells assessed as cellular growth at 10 uM after 48 hrs by SRB assay; outline: as §2
U-251 = test: Antitumor activity against human U251 cells after 48 hrs by SRB assay; conditions: U-251, 48 h
Outline: (§3)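 NCI60 panel cells grown in RPMI 1640 with 5% FBS and 2 mM L-glutamine, plated at 5000–40,000 cells/well and preincubated 24 h at 37 °C, 5% CO₂. Compound was added from DMSO at five concentrations, 10-fold or 1/2 log dilutions, then incubated 48 h.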

SK-MEL-2 = test: Antitumor activity against human SK-MEL-2 cells after 48 hrs by SRB assay; conditions: SK-MEL-2, 48 h; outline: as §3
SK-MEL-5 = test: Antitumor activity against human SK-MEL-5 cells after 48 hrs by SRB assay; conditions: SK-MEL-5, 48 h; outline: as §3
UACC-257 = test: Antitumor activity against human UACC257 cells after 48 hrs by SRB assay; conditions: UACC-257, 48 h; outline: as §3
K562 [2] = test: Antitumor activity against human K562 cells after 48 hrs by SRB assay; conditions: K562, 48 h; outline: as §1
HCT-15 = test: Cytotoxicity against human HCT15 cells assessed as cellular growth at 10 uM after 48 hrs by SRB assay; outline: as §2
[3] = read-out: LC50 (the source's name)
[4] = read-out: pLC50 (the source's name) (converted)

COc1cc(/C(=C2\O[C@@H]([C@H]3COC(C)(C)O3)[C@H]3OC(C)(C)O[C@@H]23)c2ccc3ccccc3c2)cc(OC)c1OC
GI50 (OVCAR-8; read-out: GI50): 3.69 µM
CC50 (OVCAR-8; [3]): > 100 µM
TGI (OVCAR-8; read-out: TGI): > 100 µM
GI50 (OVCAR-8; read-out: pGI50 (converted)): 4.37 µM
CC50 (OVCAR-8; [4]): > 100 µM
TGI (OVCAR-8; read-out: pTGI): > 100 µM
GI50 (HCT-116): 2.51 µM
LC50 (concentration giving 50% net cell kill) (HCT-116): 20.6 µM
TGI (HCT-116): 5.7 µM
Activity (M14): 62.78%
GI50 (ACHN; read-out: GI50): 4.39 µM
CC50 (ACHN; [3]): > 100 µM
TGI (ACHN; read-out: TGI): > 100 µM
GI50 (ACHN; read-out: pGI50 (converted)): 4.57 µM
CC50 (ACHN; [4]): > 100 µM
TGI (ACHN; read-out: pTGI): > 100 µM
Activity (COLO 205): 66.91%
Activity (NCI-H522): 8.05%
Activity (K562 [1]): 28.12%
GI50 (LOX IMVI): 3.39 µM
TGI (LOX IMVI): 19.8 µM
CC50 (LOX IMVI; [3]): > 100 µM
GI50 (MDA-MB-468; read-out: GI50): 4.02 µM
CC50 (MDA-MB-468; [3]): > 100 µM
TGI (MDA-MB-468; read-out: TGI): 21.1 µM
GI50 (MDA-MB-468; read-out: pGI50 (converted)): 3.98 µM
CC50 (MDA-MB-468; [4]): > 100 µM
TGI (MDA-MB-468; read-out: pTGI (converted)): 20.9 µM
GI50 (DU-145; read-out: GI50): 4.33 µM
CC50 (DU-145; [3]): > 100 µM
TGI (DU-145; read-out: TGI): > 100 µM
GI50 (DU-145; read-out: pGI50 (converted)): 4.37 µM
CC50 (DU-145; [4]): > 100 µM
TGI (DU-145; read-out: pTGI (converted)): > 100 µM
Activity (EKVX): 53.7%
Activity (HT-29): 40.98%
LC50 (concentration killing 50% of starting cells) (RPMI-8226): > 100 µM
GI50 (RPMI-8226; read-out: GI50): 33.3 µM
TGI (RPMI-8226; read-out: TGI): > 100 µM
GI50 (RPMI-8226; read-out: pGI50 (converted)): 33.1 µM
CC50 (RPMI-8226; [4]): > 100 µM
TGI (RPMI-8226; read-out: pTGI (converted)): > 100 µM
GI50 (PC-3; read-out: GI50): 5.71 µM
CC50 (PC-3; [3]): > 100 µM
TGI (PC-3; read-out: TGI): > 100 µM
GI50 (PC-3; read-out: pGI50 (converted)): 5.75 µM
CC50 (PC-3; [4]): > 100 µM
TGI (PC-3; read-out: pTGI): > 100 µM
GI50 (A549; read-out: GI50): 3.09 µM
CC50 (A549; [3]): > 100 µM
TGI (A549; read-out: TGI): 9.55 µM
GI50 (A549; read-out: pGI50 (converted)): 3.09 µM
CC50 (A549; [4]): > 100 µM
TGI (A549; read-out: pTGI (converted)): 9.55 µM
Activity (BT-549): 22.16%
GI50 (U-251): 3.12 µM
TGI (U-251): 11.8 µM
CC50 (U-251; [3]): > 100 µM
GI50 (SK-MEL-2): 1.53 µM
TGI (SK-MEL-2): 4.12 µM
CC50 (SK-MEL-2; [3]): 24.1 µM
GI50 (SK-MEL-5): 4.07 µM
LC50 (SK-MEL-5): 51.4 µM
TGI (SK-MEL-5): 15.4 µM
GI50 (UACC-257; read-out: GI50): 4.28 µM
CC50 (UACC-257; [3]): > 100 µM
TGI (UACC-257; read-out: TGI): 23.8 µM
GI50 (UACC-257; read-out: pGI50 (converted)): 4.27 µM
CC50 (UACC-257; [4]): > 100 µM
TGI (UACC-257; read-out: pTGI (converted)): 24 µM
GI50 (K562 [2]; read-out: GI50): 4.02 µM
CC50 (K562 [2]; [3]): > 100 µM
TGI (K562 [2]; read-out: TGI): > 100 µM
GI50 (K562 [2]; read-out: pGI50 (converted)): 3.98 µM
CC50 (K562 [2]; [4]): > 100 µM
TGI (K562 [2]; read-out: pTGI): > 100 µM
Activity (HCT-15): 59.71%
